In data set [1] the test system is MIA PaCa-2. The experiment in a line: Induction of unfolded protein response in human MIAPaCa2 cells assessed as upregulation of DDIT3 gene expression after 4 hrs by Bru-seq analysis. The data set is classed as functional, cell-based.
For data set [2], the system named is MIA PaCa-2. The experiment in a line: Antitumor activity against human MIAPaCa2 cells xenografted in NOD/SCID mouse assessed as tumor volume at 5 mg/kg, ip administered 5 times a week co-administered with gemcitabine at 15 mg/kg administered once a week for 48 days (reference value: 1503 +/- 189 mm'3). Type of data set: functional. The gist of the method:
(§1)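 MIA PaCa-2 subcutaneous xenografts in NOD/SCID mice, randomized at 75 mm3. Test agent was given at 5 mg/kg five times a week. Gemcitabine was given at 15 mg/kg either once weekly for 48 days or twice weekly for 15 days. Groups were n=3–4. Tumor volume was measured by caliper, given as mean ± SEM, and compared by unpaired t test.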
(A xenograft is tissue or cells of one species grown in another, often human tumour cells in immunodeficient mice.)

Data set [3] deals with Mus musculus. The data set is described as follows: Toxicity in NOD/SCID mouse xenografted with human MIAPaCa2 cells assessed as microscopic changes in kidney at 5 mg/kg, ip administered 5 times a week until day 44 by hematoxylin and eosin staining-based inverted microscopic method. The data set is classed as organism-based. The following applies: in vivo. The gist of the method: (§2)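 Necropsy after the 44-day ip course in MIA PaCa-2 xenograft-bearing NOD/SCID mice: heart, kidney, liver, lung, spleen and pancreas fixed in 10% neutral buffered formalin, paraffin-embedded, sectioned and stained with hematoxylin and eosin. Sections examined by inverted microscope at 20X, compared with vehicle-treated animals.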

Data set [4] concerns Mus musculus. The experiment in a line: Toxicity in NOD/SCID mouse xenografted with human MIAPaCa2 cells assessed as body weight loss at 5 mg/kg, ip administered 5 times a week co-administered with gemcitabine at 15 mg/kg administered once a week for 48 days. Type of data set: organism-based. The following applies: in vivo, 1152 h. The gist of the method:
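MIA PaCa-2 xenografted NOD/SCID mice randomized at 75 mm3 into vehicle (n=4), single-agent (n=3 each) and combination (n=3) arms. Drug given at 5 mg/kg five times a week, gemcitabine at 15 mg/kg once a week, over a 48-day period. Body weight followed; mean ± SEM.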

The subject of data set [5] is PANC-1. The data set is described as follows: Cytotoxicity against human PANC1 cells assessed as decrease in cell proliferation after 72 hrs by MTT assay. The data set is classed as functional, cell-based. As to conditions: PANC-1, 72 h. An outline of the steps: (§3)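 MTT assay. Cells (3000–8000/well) attached overnight in RPMI1640 with 10% FBS; the GR line was kept with 200 nM gemcitabine. Serial dilutions (30 nM–10 μM for most lines) were applied for 72 h. MTT was added at a final 300 μg/mL for 3 h at 37°C, formazan was dissolved in DMSO and A570 read. Inhibition = (1 − OD treated/OD control) × 100. IC50 given as mean ± SD, three independent experiments.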

In data set [6] the test system is Mus musculus. The experiment in a line: Toxicity in NOD/SCID mouse xenografted with human MIAPaCa2 cells assessed as microscopic changes in liver at 5 mg/kg, ip administered 5 times a week until day 44 by hematoxylin and eosin staining-based inverted microscopic method. The data set is classed as organism-based. The following applies: in vivo. The gist of the method: as §2

For data set [7], the system named is PANC-1. The experiment in a line: Induction of reactive oxygen species generation in human PANC1 cells assessed as upregulation of HO-1 expression at 2 uM after 4 to 24 hrs by Western blot analysis. Type of data set: functional, cell-based. An outline of the steps: (§4)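 Immunoblotting. Cells (4×10^5) in 60 mm dishes were treated, lysed 30 min at 4°C and quantified by BCA. 40 μg protein was run on SDS-PAGE and transferred to PVDF. Primary antibodies (1:1000) incubated overnight at 4°C, then Dylight 800 secondary, with fluorescent scanning. Bands were normalized to GAPDH or actin loading controls. Mean ± SD, three independent experiments, Student's t-test.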
A general note: Immunoblotting shows a protein as a band on a membrane.

In data set [8] the test system is BXPC-3. The data set is described as follows: Cytotoxicity against human BxPC3 cells assessed as decrease in cell proliferation after 72 hrs by MTT assay. The data set is classed as functional, cell-based. As to conditions: BXPC-3, 72 h. An outline of the steps:
as §3

The test system of data set [9] is MIA PaCa-2. The experiment in a line: Induction of reactive oxygen species generation in human MIAPaCa2 cells assessed as upregulation of NQO1 gene expression after 4 hrs by Bru-seq analysis. The data set is classed as functional, cell-based.
In data set [10] the test system is MIA PaCa-2. The data set is described as follows: Antiproliferative activity against human MIAPaCa2 cells xenografted in NOD/SCID mouse at 5 mg/kg, ip administered 5 times a week until day 44 by ki67 staining-based assay. The data set is classed as functional, organism-based.
Data set [11] has as its system MIA PaCa-2. The experiment in a line: Antitumor activity against human MIAPaCa2 cells xenografted in NOD/SCID mouse assessed as tumor volume at 5 mg/kg, ip administered 5 times a week for 48 days (reference value: 1503 +/- 189 mm'3). Type of data set: functional. An outline of the steps:
as §1

The nature of data set [12]: Induction of compound colloidal behavior.
The subject of data set [13] is MIA PaCa-2. The data set is described as follows: Induction of unfolded protein response in human MIAPaCa2 cells assessed as upregulation of HSPA5 gene expression after 4 hrs by Bru-seq analysis. Type of data set: functional, cell-based. An outline of the steps:
(§5)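 Nascent RNA sequencing (Bru-seq): 4×10^6 MIA PaCa-2 cells seeded in 10 cm dishes, treated next day for 4 h with drug or DMSO. Bromouridine (2 mM final) added for the last 30 min. Total RNA taken in TRIZOL; labeled RNA immunocaptured, converted to cDNA libraries and deep sequenced. Signal compared with DMSO-treated cells.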

Data set [14] relates to Mus musculus. The experiment in a line: Induction of unfolded protein response in tumor of NOD/SCID mouse xenografted with MIAPaCa2 cells assessed as upregulation of GRP78 expression at 5 mg/kg, ip administered 5 times a week until day 44 by Western blot method. Type of data set: functional, organism-based. The gist of the method:
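Dosed ip in 5% DMSO/60% propylene glycol/35% saline, five days on/two off, until day 44, versus vehicle. Tumor lysates immunoblotted with primary antibodies, Dylight 800 secondary, fluorescent scan.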

Data set [15] deals with MIA PaCa-2. The experiment in a line: Inhibition of mtDNA transcription from HSP2 promoter in human MIAPaCa2 cells at 5 times IC50 after 4 hrs by Bru-seq analysis. Type of data set: functional, cell-based. An outline of the steps: as §5
For data set [16], the system named is Mus musculus. The data set is described as follows: Toxicity in NOD/SCID mouse xenografted with human MIAPaCa2 cells assessed as weakness at 5 mg/kg, ip administered 5 times a week until day 44. The data set is classed as organism-based. The following applies: in vivo. The gist of the method:
(§6)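 Subcutaneous flank MIA PaCa-2 xenografts (2.0×10^6 cells) in 6-week NOD/SCID mice, randomized at 65 mm3 (n=5/group: vehicle or drug). Dosed ip in 5% DMSO/60% propylene glycol/35% saline, five days on/two off, to day 44. Body weight tracked and mice watched for weakness, weight loss or lethargy; mean ± SEM.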

The subject of data set [17] is Mus musculus. The experiment in a line: Toxicity in NOD/SCID mouse xenografted with human MIAPaCa2 cells assessed as body weight loss at 5 mg/kg, ip administered 5 times a week until day 44. The data set is classed as organism-based. The following applies: in vivo. An outline of the steps: as §6
The test system of data set [18] is MIA PaCa-2. The experiment in a line: Induction of apoptosis signaling in human MIAPaCa2 cells at 5 times IC50 after 4 hrs by IPA analysis. The data set is classed as functional, cell-based.
The test system of data set [19] is Mus musculus. The data set is described as follows: Toxicity in NOD/SCID mouse xenografted with human MIAPaCa2 cells assessed as microscopic changes in spleen at 5 mg/kg, ip administered 5 times a week until day 44 by hematoxylin and eosin staining-based inverted microscopic method. Type of data set: organism-based. The following applies: in vivo. The gist of the method:
as §2

For data set [20], the system named is BXPC-3. The experiment in a line: Induction of unfolded protein response in human BxPC3 cells assessed as upregulation of GRP78 expression at 2 uM by Western blot analysis. The data set is classed as functional, cell-based. The following applies: TDE = time-dependent effect. An outline of the steps:
as §4

The nature of data set [21]: Induction of compound aggregation.

From ChEMBL document CHEMBL4052826, “Design and Synthesis of Novel Reactive Oxygen Species Inducers for the Treatment of Pancreatic Ductal Adenocarcinoma” (J Med Chem, 2018) come the findings set out here.

The source made the active and inactive calls. No cut-off for these calls is given here.

The IC50 is the concentration at which inhibition is half-maximal.

As to `O=C1C(Nc2ccc(-c3ccccc3)cc2)=CC(=O)c2ncncc21`, the Activity entry in the data set on MIA PaCa-2 [1] is “Dose-dependent effect”; with MIA PaCa-2 [2] it was 163 mm3; in the data set with Mus musculus [3] it was “Non-Toxic”; with Mus musculus [4], “Non-Toxic”; with Mus musculus [6], “Non-Toxic”; in the data set on MIA PaCa-2 [9] it was “Dose-dependent effect”. The Activity was 248 mm3 in the data set on MIA PaCa-2 [11]; “Dose-dependent effect” with MIA PaCa-2 [13]; “Non-Toxic” with Mus musculus [16]; “Non-Toxic” with Mus musculus [17]; “Non-Toxic” with Mus musculus [19]; “Tde” in the data set with BXPC-3 [20]. For the same compound, the half-maximal inhibitory concentration (IC50) with PANC-1 [5] came out at 400 nM; with BXPC-3 [8] it was 500 nM. Moreover, the outcome with PANC-1 [7] was inactive. For the same compound, the result (in the data set on MIA PaCa-2 [10]; in data set [12]; with Mus musculus [14]; in the data set on MIA PaCa-2 [18]; in data set [21]) was Active. The inhibition entry with MIA PaCa-2 [15] is “Active”.
